Results on 29 molecules are retold here after ChEMBL document CHEMBL1122703, “Antihypertensives. N-1H-Pyrrol-1-yl-3-pyridazinamines” (J Med Chem, 1984).

Where only a bound is given, the exact number is not on record here.

Data set [1] has as its system Canis familiaris. The data set can be described thus: Effect of compound (given intravenously) on systolic blood pressure in conscious renal hypertensive dogs at 20 h. It is filed as functional, Canis lupus familiaris, Artery. The method, boiled down:
(§1)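 Groups of four conscious mongrel renal hypertensive dogs; compound dissolved in distilled water and given intravenously at 0.5 mL/kg (1 mg/kg or 0.3 mg/kg in the time-course table). Systolic pressure and heart rate measured indirectly at the tail with a sensor and pressure cuff, at 0, 4, 6, 8, 10, 12 and 20 h. Values are mean ± SE of four animals.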

For data set [2], the system named is Canis familiaris. Briefly: Effect of compound (given intravenously) on heart rate in conscious renal hypertensive dogs 6 h. In kind it is functional, Canis lupus familiaris. The method, boiled down:
as §1

For data set [3], the system named is Canis familiaris. Briefly: Effect of compound (given intravenously) on systolic blood pressure in conscious renal hypertensive dogs at 8 h. It is filed as functional, Canis lupus familiaris, Artery. A digest of the protocol: as §1
Data set [4] concerns Canis familiaris. Briefly: Effect of compound (given intravenously) on systolic blood pressure in conscious renal hypertensive dogs at 6 h. In kind it is functional, Canis lupus familiaris, Artery. A digest of the protocol: as §1
Data set [5] deals with Canis familiaris. Briefly: Effect of compound (given intravenously) on systolic blood pressure in conscious renal hypertensive dogs at 12 h. It is filed as functional, Canis lupus familiaris, Artery. A digest of the protocol: as §1
The test system of data set [6] is Canis familiaris. The data set can be described thus: Effect of compound (given intravenously) on systolic blood pressure in conscious renal hypertensive dogs at 4 h. In kind it is functional, Canis lupus familiaris, Artery. A digest of the protocol:
as §1

Data set [7] has as its system Canis familiaris. Briefly: Effect of compound (given intravenously) on heart rate in conscious renal hypertensive dogs at 4 h. In kind it is functional, Canis lupus familiaris. The method, boiled down: as §1
The test system of data set [8] is Canis familiaris. The data set can be described thus: Effect of compound (given intravenously) on heart rate in conscious renal hypertensive dogs at 12 h. In kind it is functional, Canis lupus familiaris. The method, boiled down:
as §1

Data set [9] deals with Canis familiaris. The data set can be described thus: Effect of compound (given intravenously) on systolic blood pressure in conscious renal hypertensive dogs at 10 h. It is filed as functional, Canis lupus familiaris, Artery. The method, boiled down:
as §1

For data set [10], the system named is Canis familiaris. Briefly: Effect of compound (given intravenously) on systolic blood pressure in conscious renal hypertensive dogs at 0 h. In kind it is functional, Canis lupus familiaris, Artery. A digest of the protocol: as §1
Data set [11] concerns Canis familiaris. The data set can be described thus: Effect of compound (given intravenously) on heart rate in conscious renal hypertensive dogs at 0 h. In kind it is functional, Canis lupus familiaris. A digest of the protocol:
as §1

The test system of a further data set is Rattus norvegicus. Briefly: Oral dose which produces a 30 mmHg drop of systolic blood pressure (calculated on regression line). In kind it is functional. The conditions noted are these: Artery. The method, boiled down: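 Groups of three male conscious spontaneously hypertensive rats; compound suspended in aqueous 0.5% methocel and given by gavage at 2 mL/kg. Systolic pressure measured by indirect tail-cuff before and 2 and 4 h after dosing, following 20 min warming at 37 °C. The dose giving a 30 mmHg fall was read from the regression line of maximum fall against log dose.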

Data set [12] has as its system Canis familiaris. Briefly: Effect of compound (given intravenously) on heart rate in conscious renal hypertensive dogs at 10 h. It is filed as functional, Canis lupus familiaris. The method, boiled down: as §1
Data set [13] deals with Canis familiaris. Briefly: Effect of compound (given intravenously) on heart rate in conscious renal hypertensive dogs at 20 h. In kind it is functional, Canis lupus familiaris. A digest of the protocol:
as §1

For data set [14], the system named is Canis familiaris. Briefly: Effect of compound (given intravenously) on heart rate in conscious renal hypertensive dogs at 8 h. In kind it is functional, Canis lupus familiaris. A digest of the protocol:
as §1

Data set [15] in a line: Partition coefficient (logD7.4). The conditions noted are these: octanol/water, pH 7.4.

For `Cc1ccc(C)n1Nc1ccc(N2CCOCC2)nn1.Cl` [MOPIDRALAZINE HYDROCHLORIDE], the Pressure was found to be 187 mmHg with Canis familiaris [1]; 140 mmHg in the data set on Canis familiaris [3]; 150 mmHg in the data set with Canis familiaris [4]; 165 mmHg in the data set on Canis familiaris [5]; 168 mmHg in the data set with Canis familiaris [6]; 147 mmHg with Canis familiaris [9]. The molecule further displayed a Pressure in the data set with Canis familiaris [10] of 190 mmHg. Further, the Heart rate amounted to 100 beats min-1 in the data set with Canis familiaris [2]; 92 beats min-1 in the data set on Canis familiaris [7]; 105 beats min-1 with Canis familiaris [8]; 80 beats min-1 in the data set on Canis familiaris [11]; 107 beats min-1 in the data set on Canis familiaris [12]; 105 beats min-1 in the data set with Canis familiaris [13]. In the data set with Canis familiaris [14], this molecule came in with a Heart rate of 110 beats min-1. Further, in the data set with Rattus norvegicus, the ED30 was 3.9 mg/kg.

For the molecule `CCOCCN(CCOCC)c1ccc(Nn2c(C)ccc2C)nn1`, in the data set on Rattus norvegicus, the ED30 was 2 mg/kg.

Consider `Cc1ccc(C)n1Nc1ccc(N(C)CC(C)O)nn1` (stereo not drawn), for which, in the data set on Rattus norvegicus, the ED30 is 7.7 mg/kg.

As to `Cc1ccc(C)n1Nc1ccc(N2CCNCC2)nn1`, the ED30 with Rattus norvegicus was 30 mg/kg.

With `Cc1ccc(C)n1N(C)c1ccc(N2CCOCC2)nn1`, in the data set with Rattus norvegicus, the ED30 was 15.8 mg/kg. For the same molecule, the logD in data set [15] was found to be 2.21.

For the molecule `Cc1c(Nn2c(C)ccc2C)nnc(N2CCOCC2)c1C`, the ED30 with Rattus norvegicus is 35 mg/kg.

With `Cc1ccc(C)n1Nc1ccc(N(C)C)nn1`, the ED30 in the data set with Rattus norvegicus was approximately 22 mg/kg.

In the case of `Cc1cc(N2CCOCC2)nnc1Nn1c(C)ccc1C`, the ED30 in the data set on Rattus norvegicus is approximately 26 mg/kg.

Regarding `COCCN(C)c1ccc(Nn2c(C)ccc2C)nn1`, the ED30 in the data set on Rattus norvegicus was 7 mg/kg. Besides, the logD in data set [15] worked out at 2.16.

Take `CCN(CC)c1ccc(Nn2c(C)ccc2C)nn1`: the ED30 in the data set on Rattus norvegicus was 3.9 mg/kg.

On to `NNc1nncc2ccccc12` [HYDRALAZINE], for which the Pressure in the data set on Canis familiaris [1] is listed as 188 mmHg; in the data set with Canis familiaris [3], 148 mmHg; in the data set on Canis familiaris [4], 138 mmHg; in the data set on Canis familiaris [5], 190 mmHg; in the data set on Canis familiaris [6] it was 135 mmHg; with Canis familiaris [9], 188 mmHg. Moreover, the Pressure with Canis familiaris [10] came out at 188 mmHg. Also, the Heart rate is 128 beats min-1 in the data set with Canis familiaris [7]; 118 beats min-1 in the data set with Canis familiaris [8]; 78 beats min-1 in the data set with Canis familiaris [11]; 125 beats min-1 in the data set on Canis familiaris [12]; 115 beats min-1 with Canis familiaris [13].

For `CN(c1ccc(N2CCOCC2)nn1)n1cccc1`, in the data set on Rattus norvegicus, the ED30 was 16.5 mg/kg.

For `Cc1ccc(C)n1Nc1nnc(N2CCOCC2)c2ccccc12`, the ED30 in the data set on Rattus norvegicus was approximately 91 mg/kg.

For the molecule `CCc1ccc(CC)n1Nc1ccc(N2CCOCC2)nn1`, the ED30 in the data set on Rattus norvegicus was 15.4 mg/kg. This molecule also came in with a logD in data set [15] of 2.71.

In the case of `Cc1ccc(C)n1Nc1ccc(N2C(C)COCC2C)nn1` (stereo not drawn), the ED30 in the data set with Rattus norvegicus is 18.5 mg/kg.

Consider `Cc1ccc(C)n1Nc1ccc(N2CCCCC2)nn1`, for which, in the data set with Rattus norvegicus, the ED30 was 10 mg/kg.

`Cc1ccc(C)n1Nc1ccc(N2CCSCC2)nn1`: the ED30 in the data set with Rattus norvegicus was approximately 25 mg/kg.

In the case of `Cc1ccc(C)n1Nc1nnc(N2CCC(O)CC2)c2ccccc12`, the ED30 with Rattus norvegicus is approximately 33 mg/kg.

As to `Cc1ccc(C)n1Nc1nnc(N2CCOCC2)c2c1CCCC2`, the ED30 in the data set with Rattus norvegicus was approximately 33 mg/kg.

Consider `Cc1ccc(C)n1Nc1ccc(N2CCN(C)CC2)nn1`, for which the ED30 with Rattus norvegicus was approximately 43 mg/kg.

For `Cc1ccc(C)n1Nc1ccc(N(CCO)CCO)nn1`, in the data set on Rattus norvegicus, the ED30 is more than 100 mg/kg.

With `COCCN(CCOC)c1ccc(Nn2c(C)ccc2C)nn1`, in the data set with Rattus norvegicus, the ED30 was 2.7 mg/kg.

Take `Cc1ccc(C)n1Nc1ccc(N(CC(C)O)CC(C)O)nn1` (stereo not drawn): the ED30 in the data set with Rattus norvegicus was approximately 54 mg/kg.

As for `Cc1ccc(C)n1Nc1ccc(N(CCO)CC(C)O)nn1` (stereo not drawn), the ED30 in the data set with Rattus norvegicus is more than 100 mg/kg.

Regarding `CC(=O)N(c1ccc(N2CCOCC2)nn1)n1c(C)ccc1C`, in the data set on Rattus norvegicus, the ED30 was 11.8 mg/kg. In [15], the logD turned out to be 1.64.

On to `Cc1ccc(C)n1Nc1ccc(N2CCCC2)nn1`, for which the ED30 with Rattus norvegicus is more than 100 mg/kg.

`Cc1ccc(C)n1Nc1ccc(N2CCC(O)CC2)nn1`: the ED30 with Rattus norvegicus was 12.6 mg/kg.

For `c1ccn(Nc2ccc(N3CCOCC3)nn2)c1`, the ED30 with Rattus norvegicus is more than 100 mg/kg.

As to `C=CCN(CC=C)c1ccc(Nn2c(C)ccc2C)nn1`, the ED30 in the data set with Rattus norvegicus was 11.4 mg/kg.
